From PubChem
aDG glyco act = alpha-DG glycosylation activation. activation, % at 10 µM. Pro5-aDG cells, alpha-DG glycosylation AlphaScreen (IIH6); 0% Pro5, 100% B10-LARGE cell signal. AID 624168. hit rate 0.22% among 360,000;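 active means activation of at least 8% versus controls, or a plate z-score of at least 8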;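 further: Pro5 are CHO cells carrying HIG-tagged alpha-DG that lacks glycosylation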
NRP1-CendR mod = modulators of CendR peptide binding to human neuropilin-1. FAM-RPARPAR peptide binding to NRP-1, fluorescence polarization. hit rate 0.85% among 360,000. inhibition, % at 25 µM. AID 602438. O14786;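 active means inhibition or corrected inhibition above about 18%, plus a signal ratio from 0.5 to 1.5, limit read from the data, passing the limit was not always enough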
Tn7 DDE FP = disrupts Tn7 cyclic peptide binding to fibrin D-Dimer-E complex; FP displacement of FITC-Tn7 peptide from fibrin DD(E); 0% = median of compound wells per plate; inhibition, % at 8.3 µM; hit rate 0.13% among 370,000; AID 720508;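 active means inhibition above the mean of compounds falling within the control limits plus 3 SD of them, cut at about 14% in these data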;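 further: 0% = plate median of compound wells and 100% = 10 µM Aha-Tn7 peptide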
Target sequence (P02675 whole entry, looked up): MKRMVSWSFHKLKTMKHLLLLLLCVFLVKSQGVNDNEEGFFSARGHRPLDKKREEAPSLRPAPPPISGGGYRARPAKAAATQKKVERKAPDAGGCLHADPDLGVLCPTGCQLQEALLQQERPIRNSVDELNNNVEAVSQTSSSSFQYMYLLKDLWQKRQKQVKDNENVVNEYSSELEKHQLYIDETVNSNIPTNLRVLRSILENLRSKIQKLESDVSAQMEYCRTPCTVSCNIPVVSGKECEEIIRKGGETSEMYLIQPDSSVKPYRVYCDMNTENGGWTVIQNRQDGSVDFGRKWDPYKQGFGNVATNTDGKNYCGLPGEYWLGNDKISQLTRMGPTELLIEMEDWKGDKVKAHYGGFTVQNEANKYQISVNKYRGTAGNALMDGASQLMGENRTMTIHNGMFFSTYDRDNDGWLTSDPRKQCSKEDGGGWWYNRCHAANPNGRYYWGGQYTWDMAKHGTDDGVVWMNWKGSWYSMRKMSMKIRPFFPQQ
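Also added: labelled Tn7 tracer, 0.1 µM; Assay system: human fibrin DD(E) protein; Amount: 2 µM fibrin DD(E); Schedule: 10 min compound pre-incubation, 3 h probe incubation at room temperature; Repeats: one replicate per compound; Read-out basis: percent inhibition; Measured by: fluorescence polarization of the labelled Tn7 tracer.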
Tn6 DDE FP = disrupts Tn6 cyclic peptide binding to fibrin D-Dimer-E complex. inhibition, % at 8.3 µM. AID 720509. hit rate 0.21% among 370,000. Fibrin DD(E) TRITC-Tn6 fluorescence polarization displacement. P02675;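 active means inhibition above a per-campaign cutoff: mean of compounds within control limits plus 3 SD, cut at about 15% in these data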;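 further: 0% = median of all compound wells on the plate and 100% = blocking peptide control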
The depositor's hits bear a star; x = no result shown. An excerpt weighted towards active compounds, which were near 1.3% of everything screened.

SMILES	aDG glyco act	NRP1-CendR mod	Tn7 DDE FP	Tn6 DDE FP
CN(C)c1ccc(C(=O)OCc2cc(=O)n3ccsc3n2)cc1	0	23*	9	-1
Cc1nnc(N2C(=O)C(O)=C(C(=O)c3ccco3)C2c2ccc(F)cc2)s1 (configuration not stated)	1	28	3	1
O=C(CCCCCCN1C(=O)c2ccccc2C1=O)NC1CCCCC1	0	4	10	3
c1ccc(COCCc2cn(Cc3ccccc3)c3ccccc23)cc1	x	x	-1	-8
Cc1ccc(N2C(=O)c3cccc4c(C(=O)O)ccc(c34)C2=O)cc1	x	x	3	-3
CC1(C)CC(NC(=O)c2cccc(S(=O)(=O)N(Cc3ccccc3)c3ccccc3)c2)CC(C)(C)N1	6.8*	10	-2	1
COc1cccc(N2CCN(Cc3ccco3)CC2)c1	0	1	2	-2
COc1ccccc1N1CCN(C(=O)COc2cccc3ccccc23)CC1	0	31*	4	8
O=C(N/N=C/c1cccc2ccccc12)c1cc(C2CC2)[nH]n1	0	22*	1	5
Cc1cccc(N(CC(=O)NCc2ccco2)S(=O)(=O)c2ccccc2)c1	0	-18	0	4
CC(C)(C)OC(=O)C[C@H]1C/C=C\C[C@H](CC(=O)N(CCO)Cc2ccccc2)C(=O)N[C@@H](Cc2ccccc2)COC1=O	0	30*	1	-2
COc1cccc(C(=O)NCCS(=O)(=O)N2CCN(c3ccccc3)CC2)c1OC	0	25*	0	4
COC(=O)c1sccc1NC(=O)c1ccnn1C	0	25*	0	-1
CC(=O)Nc1ccccc1OCC(=O)N(Cc1ccccc1)C(C)C	0	38*	-3	0
CCCCS(=O)(=O)NCC1CCN(C(=O)C(=O)c2cc3ccccc3o2)CC1	x	x	-2	1
COC(=O)C(C(=O)OC)c1ccccc1[N+](=O)[O-]	0	31*	-3	0
Nc1cc2c3c(cccc3c1)C(=O)N(CCN1CCCC1)C2=O	0	32*	5	-4
O=C1c2ccccc2C(=O)N1CCN1CCCCC1	1	-6	1	-5
CN1CCN(S(=O)(=O)c2cccc(C(=O)Nc3nc(-c4ccccc4)cs3)c2)CC1	0	-1	-1	-4
CCN1CCN(CC(=O)Nc2ccc(C)cc2C)C(=O)C1=O	0	4	0	3
Cc1ccc(S(=O)(=O)N2C[C@H]3[C@H]4C(=O)N(Cc5ccccc5)C(=O)[C@H]4CC(=O)[C@H]3[C@@H]2c2ccccc2)cc1	0	-6	6	0
Cc1ccc(N2C(=O)C(Cl)=C(Nc3c(C)n(C)n(-c4ccccc4)c3=O)C2=O)cc1	0	6	3	-1
NNC(=O)[C@@H]1C[C@@H]1c1ccccc1	0	8	2	-2
O=C(CCCn1c(=O)c2cccn2c2cccnc21)NCc1cccc(Br)c1	0	2	-4	0
CC1(C(=O)NCCN2CCOCC2)C=CC2(CCCCC2)N1C(=O)c1ccccc1 (configuration not stated)	0	20*	3	4
SMILES	aDG glyco act	NRP1-CendR mod	Tn7 DDE FP	Tn6 DDE FP
O=C(NCCC1=CCCCC1)C1CC(=O)N(C2CCCCCC2)C1 (configuration not stated)	0	21*	3	2
COC(=O)/C=C/c1ccccc1S(=O)(=O)N(Cc1ccccc1)Cc1ccco1	0	17*	8	3
O=C(C1COc2ccccc2O1)N1CCN(c2ccc(C(F)(F)F)cn2)CC1 (configuration not stated)	0	-4	-3	2
CC(C)CCNC(=O)C1(C)CCN1Cc1ccc2ccccc2c1 (configuration not stated)	0	-7	2	-10
CC(=O)C1(C(=O)N2CCOCC2)CC(c2ccccc2C(F)(F)F)=NO1 (configuration not stated)	x	x	6	0
CCn1nc([N+](=O)[O-])c(C(C#N)c2nc3ccccc3n2C)c(Cl)c1=O (configuration not stated)	0	15	-5	3
C[C@H](NC(=O)c1nc[nH]c1C(=O)NCc1ccc(CNC(=O)OC(C)(C)C)cc1)c1ccccc1	1	28*	-10	-1
COc1ccc(-c2ccc(OC)c(OC)c2OC)c(OC)c1OC	0	20*	1	-5
C=C(C)COc1ccc(-c2[nH]ncc2-c2ccccc2)c(O)c1	0	25*	-4	-8
C[C@@H]1CN([C@@H](C)CO)C(=O)c2cc(Br)cnc2O[C@H]1CN(C)C(=O)CN1CCOCC1	0	0	-4	14
CC(=O)c1ccc(OCC(=O)Nc2nnc(C3CC3)s2)cc1	0	29*	1	4
O=C(Nc1ccccc1)c1nc[nH]c1C(=O)N1CCc2ccccc2C1	0	5	2	-6
COC(=O)CCC(=O)OC1(C)C(=O)C=C2C=C(C3CC3)N(Cc3ccco3)C=C2C1=O (configuration not stated)	0	36*	7	4
COc1ccc(C2CC(c3ccccc3)Nc3nc(NC(=O)c4cccs4)nn32)cc1 (configuration not stated)	0	31*	0	-3
COc1ccc(-c2noc(CN(C(=O)c3ccc4c(c3)OCO4)C(C)C)n2)cc1	0	28*	-5	-7
CC[C@@]1(O)C(=O)OCc2c1cc1n(c2=O)Cc2cc3c(N)cccc3nc2-1	0	18	-1	-8
O=C(C1CC1)N1N=C(c2ccc(Cl)cc2)CC1(O)C(F)(F)F (configuration not stated)	0	27*	-2	0
COC[C@H]1CCCN1c1ccc2c(c1)O[C@@H]1CCN(C1)S2(=O)=O	x	x	-3	-8
O=C(O)c1cccc(S(=O)(=O)N2CCCC2)c1	0	4	x	x
CCc1cc(C(=O)OC)c(NC(=O)c2ccoc2C)s1	0	39*	1	-6
COc1cc(N)c2ncccc2c1SC	0	-7	2	6
O=C1CCCN1CCCNc1nc(NCc2cccs2)nc2ccsc12	1	26*	5	5
CCn1c2ccccc2c2cc([N+](=O)[O-])ccc21	0	29*	-3	0
Cc1ccc(C)c(-n2c(SCC(=O)NC(C(=O)O)C(C)C)nnc2-c2cccc(Cl)c2)c1 (configuration not stated)	0	26*	1	-7
CN1CCCC(OC(=O)c2cccc(Cl)c2)C1 (configuration not stated)	0	30*	4	13
CCOC(=O)C1=C(C)N(CCCC(=O)O)C(=O)NC1c1ccc(OC)cc1 (configuration not stated)	0	26*	-1	-2
CCOCCCNC(=S)NC1CC2CCC(C1)N2Cc1ccccc1 (configuration not stated)	0	-3	-2	0
O=C1/C(=N\S(=O)(=O)c2cccs2)C([n+]2cccc(Cc3ccccc3)c2)=C([O-])c2ccccc21	3.6*	133	x	x
COC(=O)[C@]12CCCCC=C1N(CCc1ccc(OC)c(OC)c1)C(=O)[C@H](CC(=O)N1CCC(c3ccccc3)CC1)C2	0	1	-3	3
